The test system of data set [1] is SW480-ADH. As to the kind of experiment: Effect on cellular PIP4K2B mRNA level in human SW480-ADH cells at 10 '-9 to 10 '-7 M after 48 hrs by RT-PCR analysis. The class given is functional, cell-based. The method in brief: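 SW480-ADH cells treated 48 h in medium with charcoal-treated FCS; vehicle controls. Quantitative RT-PCR: 95 °C 10 min, then 40 cycles of 95 °C 15 s and 60 °C 30 s. Expression normalized to RPLP0 by comparative C_T method. Measurements in triplicate.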

Data set [2] has as its system Mus musculus. As to the kind of experiment: Toxicity in CD-1 mouse assessed as body weight loss at 0.3 ug/kg, ip administered every other day for 3 weeks measured on day 21. The class given is organism-based. Particulars: in vivo, 0.0003 mg/kg, 504 h. The method in brief: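 Female CD-1 mice, 6–8 weeks, six per group. Dosed ip in sesame oil every other day for three weeks; vehicle controls. Body weight recorded every other day.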

The test system of data set [3] is Mus musculus. As to the kind of experiment: Increase in serum Calcium levels in CD-1 mouse at 0.3 ug/kg, ip administered every other day for 3 weeks measured on day 21. The class given is functional. The method in brief: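 Female CD-1 mice, 6–8 weeks, six per group. Dosed ip in sesame oil every other day for three weeks; vehicle controls. Serum calcium measured with a colorimetric calcium kit a day after the last dose (day 21). Shown as percentage of calcium increase over untreated mice, with the 1α,25-(OH)₂D₃ group set to 100%. SD reported.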

Data set [4] deals with SW480-ADH. As to the kind of experiment: Induction of human SW480-ADH cell differentiation assessed as formation of compact epithelioid islands of highly adherent cells at 10 '-8 M after 48 hrs by phase-contrast microscopy. The format is functional, cell-based. The method in brief:
(§1)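 SW480-ADH colon cancer cells were treated for 48 h with compound or vehicle in medium with charcoal-treated FCS. Differentiation was scored as compact epithelioid islands of highly adherent cells. A representative experiment is shown.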

In data set [5] the test system is SW480-ADH. The experiment in a line: Induction of human SW480-ADH cell differentiation assessed as formation of compact epithelioid islands of highly adherent cells at 10 '-7 M after 48 hrs by phase-contrast microscopy. The format is functional, cell-based. The method in brief: as §1
The subject of the next data set is MCF7. As to the kind of experiment: Antiproliferative activity against human MCF7 cells at 10 '-7 M after 48 hrs by MTT assay relative to untreated-control. The format is functional, cell-based. The method in brief: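 MCF-7 cells seeded at 5 × 10⁴ per well, treated 24 h later for 48 h in medium with charcoal-treated FCS; vehicle controls. MTT (0.5 μg/μL) added for 1 h, medium removed, formazan dissolved in DMSO, absorbance read at 570 nm. Three individual experiments averaged; SD shown.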
For orientation: Tetrazolium assays rely on reduction of a dye to a coloured formazan, in cell work by metabolically active cells.

Data set [6] addresses T1, Vitamin D3 receptor (Homo sapiens, UniProt P11473).
T1 sequence (P11473 whole entry): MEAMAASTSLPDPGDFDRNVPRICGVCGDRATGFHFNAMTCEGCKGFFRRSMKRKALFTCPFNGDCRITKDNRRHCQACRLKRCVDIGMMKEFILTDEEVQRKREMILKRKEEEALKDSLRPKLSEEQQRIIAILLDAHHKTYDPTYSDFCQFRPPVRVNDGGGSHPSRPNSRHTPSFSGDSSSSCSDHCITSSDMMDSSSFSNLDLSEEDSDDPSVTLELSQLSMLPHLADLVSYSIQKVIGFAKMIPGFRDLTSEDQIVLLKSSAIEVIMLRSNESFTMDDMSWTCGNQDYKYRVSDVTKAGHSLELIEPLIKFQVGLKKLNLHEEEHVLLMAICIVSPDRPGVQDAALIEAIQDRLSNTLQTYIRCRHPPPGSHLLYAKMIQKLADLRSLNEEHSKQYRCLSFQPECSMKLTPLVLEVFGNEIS
As to the kind of experiment: Binding affinity to VDR assessed as inhibition of fluorescent ligand by fluorescence polarization competition assay. In general terms: In fluorescence polarisation assays a small probe gives low polarisation when free and higher when bound to something large.

In data set [7] the target is T1, Vitamin D3 receptor. The experiment in a line: Agonist activity at VDR in human MCF7 cells assessed as transcription of CYP24A1 gene after 24 hrs by luciferase reporter gene assay. The format is functional, cell-based.

Each structure is given as a SMILES string. The source made the active and inactive calls. The calls are words filed in the database; no cut-off is given here.

Regarding `C=C1/C(=C\C=C2/CCC[C@]3(C)[C@@H]([C@H](C)CCCC(C)(C)O)CC[C@@H]23)C[C@@H](O)C[C@@H]1O` [CALCITRIOL], the outcome in the data set on SW480-ADH [1] was inactive. The figures for the Activity result in the data set on Mus musculus [2] and with Mus musculus [3] were “Non-toxic” and 100%, respectively. The result with SW480-ADH [4], in the data set with SW480-ADH [5] and in the data set with MCF7 was Active.
What is called IC50 is the concentration that gives 50% inhibition. Broadly, the EC50 is the concentration needed to bring the measured effect to its halfway point. `C=C1/C(=C\C=C2/CC[C@@H](CCCCCCC(C)(C)O)[C@]3(C)[C@@H]([C@H](C)CCCO)CC[C@@H]23)C[C@@H](O)C[C@@H]1O`: the outcome in the data set on SW480-ADH [1] and in the data set with SW480-ADH [4] was inactive. For the same molecule, the Activity entry is on record as “Non-toxic” with Mus musculus [2] and 1% with Mus musculus [3]. Besides, the result in the data set with SW480-ADH [5] and with MCF7 was Active. On Vitamin D3 receptor [6], the IC50 stood at 15.7 nM. In addition, at Vitamin D3 receptor [7], the EC50 turned out to be 5.74 nM.
Regarding `C=C1/C(=C\C=C2/CC[C@@H](CCCCCCC(C)(C)O)[C@]3(C)[C@@H]([C@H](C)CCO)CC[C@@H]23)C[C@@H](O)C[C@@H]1O`, the outcome with SW480-ADH [1] and with SW480-ADH [4] was inactive. Moreover, the Activity entry in the data set with Mus musculus [2] is “Non-toxic”; in the data set with Mus musculus [3], 18%. Also, the outcome in the data set on SW480-ADH [5] and with MCF7 was Active. On Vitamin D3 receptor [6], the IC50 was 27.3 nM. The EC50 on Vitamin D3 receptor [7] amounted to 9.04 nM.
In the case of `C=C1/C(=C\C=C2/CC[C@@H](CCCCCCC(C)(C)O)[C@]3(C)[C@@H]([C@H](C)CO)CC[C@@H]23)C[C@@H](O)C[C@@H]1O`, the outcome in the data set on SW480-ADH [1] and in the data set with SW480-ADH [4] was inactive. Moreover, the Activity result with Mus musculus [2] is “Non-toxic”; with Mus musculus [3], 0%. For the same molecule, the outcome in the data set with SW480-ADH [5] and in the data set on MCF7 was Active. The IC50 on Vitamin D3 receptor [6] turned out to be 20.9 nM. The EC50 on Vitamin D3 receptor [7] turned out to be 8.19 nM.

The values are drawn from ChEMBL document CHEMBL2169862, “Synthesis and biological evaluation of 1α,25-dihydroxyvitamin D₃ analogues with a long side chain at C12 and short C17 side chains” (J Med Chem, 2012).
